Measurements published in ChEMBL document CHEMBL1158832, “Bioactive tetrahydrofuran lignans from Peperomia dindygulensis” (J Nat Prod, 2005).
Converted amounts (≈) assume the structure as drawn.

Tests used:
WI-38 VA13 = assay: Cytotoxicity against human VA13 cells after 48 hrs by WST8 assay; format: functional, cell-based; settings: WI-38 VA13, 48 h
Outline: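 VA-13 cells grown in RITC 80-7 with 10% FBS; ca. 5000 cells/well preincubated 24 h at 37 °C, 5% CO2, then compounds in DMSO added for 48 h. WST-8 added, formazan read at 450 nm; IC50 taken as 50% growth inhibition from viability-versus-concentration plot.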

P-glycoprotein (ABCB1) [1] = molecular target: T1, P-glycoprotein (ABCB1) (Homo sapiens, UniProt P08183); assay: Inhibition of P-glycoprotein-mediated multidrug resistance in adriamycin-resistant human A2780 cells assessed as calcein accumulation at 2.5 ug/ml after 15 mins relative to control; format: cell-based; settings: probe calcein, values are per cent of control
P-glycoprotein (ABCB1) [2] = molecular target: T1, P-glycoprotein (ABCB1); assay: Inhibition of P-glycoprotein-mediated multidrug resistance in adriamycin-resistant human A2780 cells assessed as calcein accumulation at 0.25 ug/ml after 15 mins relative to control; format: cell-based; settings: probe calcein, values are per cent of control
P-glycoprotein (ABCB1) [3] = molecular target: T1, P-glycoprotein (ABCB1); assay: Inhibition of P-glycoprotein-mediated multidrug resistance in adriamycin-resistant human A2780 cells assessed as calcein accumulation at 2.5 ug/ml after 15 mins relative to verapamil; format: cell-based; settings: probe calcein
P-glycoprotein (ABCB1) [4] = molecular target: T1, P-glycoprotein (ABCB1); assay: Inhibition of P-glycoprotein-mediated multidrug resistance in adriamycin-resistant human A2780 cells assessed as calcein accumulation at 25 ug/ml after 15 mins relative to control; format: cell-based; settings: probe calcein, values are per cent of control
P-glycoprotein (ABCB1) [5] = molecular target: T1, P-glycoprotein (ABCB1); assay: Inhibition of P-glycoprotein-mediated multidrug resistance in adriamycin-resistant human A2780 cells assessed as calcein accumulation at 25 ug/ml after 15 mins relative to verapamil; format: cell-based; settings: probe calcein
P-glycoprotein (ABCB1) [6] = molecular target: T1, P-glycoprotein (ABCB1); assay: Inhibition of P-glycoprotein-mediated multidrug resistance in adriamycin-resistant human A2780 cells assessed as calcein accumulation at 0.25 ug/ml after 15 mins relative to verapamil; format: cell-based; settings: probe calcein
A549 [7] = assay: Antiinflammatory activity against human A549 cells assessed as inhibition of IL-1-alpha-induced ICAM1 expression; format: functional, cell-based
Outline: (§1)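 A549 cells, 2 × 10^4/well seeded the day before, preincubated 1 h ± test compounds, then stimulated with IL-1α (1 ng/mL) or TNF-α (10 ng/mL) for 6 h. Fixed in 1% paraformaldehyde, mouse anti-human ICAM-1 then peroxidase anti-mouse IgG; o-phenylenediamine/H2O2 substrate, pH 5.3, 20 min 37 °C, A415. Expression as % of stimulated minus unstimulated absorbance.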

A549 [8] = assay: Antiinflammatory activity against human A549 cells assessed as inhibition of TNF-alpha-induced ICAM1 expression; format: functional, cell-based; outline: as §1
A549 [9] = assay: Cytotoxicity against human A549 cells after 24 hrs by MTT assay; format: functional, cell-based
Outline: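 A549 cells, 2 × 10^4/well seeded the day before, exposed to test compounds 24 h; MTT 500 µg/mL pulsed for the final 4 h, formazan dissolved in 10% SDS overnight, A595. Viability as (sample − background)/(control − background) × 100.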

HepG2 = assay: Cytotoxicity against human HepG2 cells after 48 hrs by WST8 assay; format: functional, cell-based; settings: HepG2, 48 h
Outline: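 About 5000 cells per well, preincubated 24 h at 37 °C in 5% CO2. Cells kept in D-MEM with 10% FBS and 80 µg/mL kanamycin. Samples were added in DMSO and incubated a further 48 h. WST-8 formazan was read at 450 nm, viability was plotted against concentration, and IC50 was taken as the concentration giving 50% growth inhibition.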

T1 sequence (P08183 whole entry): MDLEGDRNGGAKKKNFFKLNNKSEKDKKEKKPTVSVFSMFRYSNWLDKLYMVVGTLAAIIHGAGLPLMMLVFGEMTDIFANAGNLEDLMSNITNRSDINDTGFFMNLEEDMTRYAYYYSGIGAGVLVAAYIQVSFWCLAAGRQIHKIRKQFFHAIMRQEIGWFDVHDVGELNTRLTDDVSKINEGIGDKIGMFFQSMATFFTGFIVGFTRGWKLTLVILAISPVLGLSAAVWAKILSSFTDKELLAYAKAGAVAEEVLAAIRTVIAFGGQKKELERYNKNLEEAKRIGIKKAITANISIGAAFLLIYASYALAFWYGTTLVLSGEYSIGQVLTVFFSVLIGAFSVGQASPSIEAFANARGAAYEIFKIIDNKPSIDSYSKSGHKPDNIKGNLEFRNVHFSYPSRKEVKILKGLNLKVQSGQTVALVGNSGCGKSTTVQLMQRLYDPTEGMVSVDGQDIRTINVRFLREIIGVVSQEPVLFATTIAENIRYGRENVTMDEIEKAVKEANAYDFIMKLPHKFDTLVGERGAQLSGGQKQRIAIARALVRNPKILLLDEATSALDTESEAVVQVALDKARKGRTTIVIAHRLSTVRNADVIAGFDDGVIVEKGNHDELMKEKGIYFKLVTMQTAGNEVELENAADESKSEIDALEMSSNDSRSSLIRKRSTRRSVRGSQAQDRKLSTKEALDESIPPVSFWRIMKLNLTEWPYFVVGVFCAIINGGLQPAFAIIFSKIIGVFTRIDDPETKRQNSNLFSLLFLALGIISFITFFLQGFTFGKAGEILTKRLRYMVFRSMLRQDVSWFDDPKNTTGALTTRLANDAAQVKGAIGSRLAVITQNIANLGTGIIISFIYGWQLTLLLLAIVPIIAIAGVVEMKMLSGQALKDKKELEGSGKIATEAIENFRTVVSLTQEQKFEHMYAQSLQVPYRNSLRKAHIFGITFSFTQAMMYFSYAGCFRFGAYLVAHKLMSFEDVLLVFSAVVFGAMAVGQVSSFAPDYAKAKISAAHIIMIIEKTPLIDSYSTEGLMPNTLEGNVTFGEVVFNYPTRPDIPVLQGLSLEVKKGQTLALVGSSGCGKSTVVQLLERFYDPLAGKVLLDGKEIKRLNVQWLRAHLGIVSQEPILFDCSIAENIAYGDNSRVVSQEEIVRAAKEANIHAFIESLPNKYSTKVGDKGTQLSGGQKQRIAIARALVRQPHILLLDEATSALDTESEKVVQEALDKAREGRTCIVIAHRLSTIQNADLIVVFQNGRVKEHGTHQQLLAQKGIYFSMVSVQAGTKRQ

response, % of control at 0.25 h, 2.5 ug/ml (P-glycoprotein (ABCB1) [1]) [%]	response, % of control at 0.25 h, 0.25 ug/ml (P-glycoprotein (ABCB1) [2]) [%]	inhibition at 0.25 h, 2.5 ug/ml (P-glycoprotein (ABCB1) [3]) [%]	response, % of control at 0.25 h, 25 ug/ml (P-glycoprotein (ABCB1) [4]) [%]	inhibition at 0.25 h, 25 ug/ml (P-glycoprotein (ABCB1) [5]) [%]	inhibition at 0.25 h, 0.25 ug/ml (P-glycoprotein (ABCB1) [6]) [%]	IC50 (A549 [7]) [µM]	IC50 (A549 [8]) [µM]	SMILES	IC50 (WI-38 VA13) [µg/mL]	Activity (A549 [9])	IC50 (HepG2) [µg/mL]
								COc1cc([C@H]2O[C@H](c3cc(OC)c4c(c3)OCO4)[C@@H](COC(C)=O)[C@@H]2CO)cc2c1OCO2	36.2 (≈ 76.3 µM)		
								COc1ccc(-c2cc(=O)c3c(O)cc(OC)cc3o2)cc1 [APIGENIN DIMETHYLETHER]	38.9 (≈ 130 µM)		
85	76	89	94	72	86			COc1cc([C@H]2O[C@@H](c3cc(OC)c4c(c3)OCO4)[C@@H](COC(C)=O)[C@@H]2CO)cc2c1OCO2			
105	97	110	138	107	110	189	105	COc1cc([C@@H]2O[C@H](c3cc(OC)c4c(c3)OCO4)[C@@H](COC(C)=O)[C@@H]2CO)cc(OC)c1OC		Not toxic	
95	88	99	101	78	100	84.4	38.6	COc1cc([C@@H]2O[C@H](c3cc(OC)c4c(c3)OCO4)[C@@H](COC(C)=O)[C@@H]2COC(C)=O)cc(OC)c1O	47.4 (≈ 91.4 µM)	Not toxic	
								O=C1CCCC(=O)C1C(=O)CCc1ccccc1	40.5 (≈ 166 µM)		

SMILES	response, % of control at 0.25 h, 2.5 ug/ml (P-glycoprotein (ABCB1) [1]) [%]	response, % of control at 0.25 h, 0.25 ug/ml (P-glycoprotein (ABCB1) [2]) [%]	inhibition at 0.25 h, 2.5 ug/ml (P-glycoprotein (ABCB1) [3]) [%]	response, % of control at 0.25 h, 25 ug/ml (P-glycoprotein (ABCB1) [4]) [%]	inhibition at 0.25 h, 25 ug/ml (P-glycoprotein (ABCB1) [5]) [%]	inhibition at 0.25 h, 0.25 ug/ml (P-glycoprotein (ABCB1) [6]) [%]	IC50 (A549 [7]) [µM]	IC50 (A549 [8]) [µM]	IC50 (WI-38 VA13) [µg/mL]	Activity (A549 [9])	IC50 (HepG2) [µg/mL]
CC(C)[C@@H](C)/C=C/[C@@H](C)[C@H]1CC[C@H]2[C@@]3(O)C=C[C@@]4(O)C[C@@H](O)CC[C@]4(C)[C@H]3CC[C@]12C	106	97	111	95	73	109			48.1 (≈ 112 µM)		47.9 (≈ 111 µM)
